Source: ChEMBL document CHEMBL2151014, “Facile water promoted synthesis of 1,2,3-triazolyl dihydropyrimidine-2-thione hybrids - highly potent antibacterial agents” (2012)
Values after ≈ are worked out from the molar mass of the structure shown. Active and inactive are the calls of the source. No cut-off for these calls is given here.

Key:
Staphylococcus aureus = assay: Antibacterial activity against Staphylococcus aureus after 48 hrs by well diffusion assay; type: functional
How it was run: (§1)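 Clinical isolates identified biochemically; maintained on yeast extract–peptone–NaCl agar, pH 7.2, at 28 ± 2 °C. About 1 mL inoculum mixed into molten nutrient agar and poured. A central 5 mm well was cut and filled with 50 μL of compound in 10% DMSO, filter-sterilized, at various concentrations. 10% DMSO served as control. Inhibition zones were read after 48 h at room temperature.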

Streptococcus pneumoniae = assay: Antibacterial activity against Streptococcus pneumoniae after 48 hrs by well diffusion assay; type: functional; how it was run: as §1
Pseudomonas aeruginosa = assay: Antibacterial activity against Pseudomonas aeruginosa after 48 hrs by well diffusion assay; type: functional; how it was run: as §1
Salmonella typhi = assay: Antibacterial activity against Salmonella typhi after 48 hrs by well diffusion assay
[1] = Salmonella enterica subsp. enterica serovar Typhi

Compound	MIC99 (Staphylococcus aureus)	MIC99 (Streptococcus pneumoniae)	MIC99 (Pseudomonas aeruginosa)	MIC99 (Salmonella typhi; Salmonella enterica)	MIC99 (Salmonella typhi; [1])
CN(C)[C@@H]1C(O)=C(C(N)=O)C(=O)[C@@]2(O)C(O)=C3C(=O)c4c(O)cccc4[C@@](C)(O)[C@H]3C[C@@H]12 [TETRACYCLINE]	10 µg/mL (≈ 22.5 µM)	20 µg/mL (≈ 45 µM)	10 µg/mL (≈ 22.5 µM)	15 µg/mL (≈ 33.8 µM)	
COc1ccc(C2C=C(c3nnn(Cc4ccccc4)c3C)NC(=S)N2)c(OC)c1 (configuration not stated)	inactive	42 µg/mL (≈ 99.6 µM)	inactive	32 µg/mL (≈ 75.9 µM)	
Cc1ccc(C2C=C(c3nnn(Cc4ccccc4)c3C)NC(=S)N2)cc1 (configuration not stated)	8 µg/mL (≈ 21.3 µM)	16 µg/mL (≈ 42.6 µM)	10 µg/mL (≈ 26.6 µM)	13 µg/mL (≈ 34.6 µM)	
Cc1c(C2=CC(c3ccccc3Br)NC(=S)N2)nnn1Cc1ccccc1 (configuration not stated)	inactive	33 µg/mL (≈ 74.9 µM)	inactive		inactive
Cc1c(C2=CC(c3ccc(Cl)cc3)NC(=S)N2)nnn1Cc1ccccc1 (configuration not stated)	10 µg/mL (≈ 25.3 µM)	10 µg/mL (≈ 25.3 µM)	9 µg/mL (≈ 22.7 µM)	20 µg/mL (≈ 50.5 µM)	
Cc1c(C2=CC(c3ccc(Br)cc3)NC(=S)N2)nnn1Cc1ccccc1 (configuration not stated)	95 µg/mL (≈ 216 µM)	44 µg/mL (≈ 99.9 µM)	100 µg/mL (≈ 227 µM)	120 µg/mL (≈ 272 µM)	
Cc1c(C2=CC(c3ccc(F)cc3)NC(=S)N2)nnn1Cc1ccccc1 (configuration not stated)	85 µg/mL (≈ 224 µM)	100 µg/mL (≈ 264 µM)	130 µg/mL (≈ 343 µM)		inactive
Cc1c(C2=CC(c3cccc(Br)c3)NC(=S)N2)nnn1Cc1ccccc1 (configuration not stated)	22 µg/mL (≈ 50 µM)	35 µg/mL (≈ 79.5 µM)	24 µg/mL (≈ 54.5 µM)	90 µg/mL (≈ 204 µM)	
Cc1ccccc1C1C=C(c2nnn(Cc3ccccc3)c2C)NC(=S)N1 (configuration not stated)	37 µg/mL (≈ 98.5 µM)	19 µg/mL (≈ 50.6 µM)	18 µg/mL (≈ 47.9 µM)	25 µg/mL (≈ 66.6 µM)	
Cc1c(C2=CC(c3ccc(Cl)cc3Cl)NC(=S)N2)nnn1Cc1ccccc1 (configuration not stated)	43 µg/mL (≈ 99.9 µM)	25 µg/mL (≈ 58.1 µM)	inactive		inactive
Cc1c(C2=CC(c3ccccc3)NC(=S)N2)nnn1Cc1ccccc1 (configuration not stated)	10 µg/mL (≈ 27.7 µM)	19 µg/mL (≈ 52.6 µM)	12 µg/mL (≈ 33.2 µM)	18 µg/mL (≈ 49.8 µM)	
Cc1c(C2=CC(c3ccc([N+](=O)[O-])cc3)NC(=S)N2)nnn1Cc1ccccc1 (configuration not stated)	20 µg/mL (≈ 49.2 µM)	20 µg/mL (≈ 49.2 µM)	20 µg/mL (≈ 49.2 µM)	80 µg/mL (≈ 197 µM)	
COc1ccc(C2C=C(c3nnn(Cc4ccccc4)c3C)NC(=S)N2)cc1 (configuration not stated)	inactive	40 µg/mL (≈ 102 µM)	10 µg/mL (≈ 25.5 µM)		inactive
